Screening results: PubChem BioAssay, several laboratories
HCT116 PTEN-null: growth suppression of PTEN-null HCT116, primary screen, cell-based, CellTiter-Glo | HCT116 PTEN-null viability, 60 h; active compounds read low | 140,000 tested, 1.2% active | viability, % at 10 µM | AID 827, 2007;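 active = viability at or below a set limit, 4 SD under the median of all tested compounds, cut at about 3.7% in these data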;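 note: PTEN knockout HCT116 line with beta catenin targeted HCT116 as companion control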
Lung fibro prol: antiproliferative effect on LL 47 fibroblasts – human, LL 47 cells, CellTiter-Glo luminescence, primary screen. viability, % at 10 µM. 85,000 tested, 1.1% active. LL 47 human lung fibroblast viability, ATP luminescence; active compounds read low. AID 719, 2007;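 active = viability at or below 50% in the single dose screen; inactive = viability above 50%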;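 note: compound exposure lasted 72 h before the ATP readout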
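material = human LL 47 lung fibroblast cells | dosing = compounds added from tenfold dosing solution, 0.1% DMSO final | timing = overnight cell rest, 72 h compound treatment at 37 °C | measured by = CellTiter-Glo luminescence measuring cellular ATP | evaluation = % viability versus median cells-only luminescence | control set = cell-only wells, no compound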
bCat KO growth: primary screen for growth suppressors in beta-catenin knockout HCT116 cells (colon tumor, human); HCT116 beta-catenin knockout viability, CellTiter-Glo, 60 h; active compounds read low; 140,000 tested, 1.5% active; viability, % at 10 µM;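 active = viability at or under a set limit, the compound median less 4 SD, cut at about 6% in these data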
H69AR inhibit: proliferation blockers of H69AR lung cancer cells, primary screen, cell-based, human, 86K library; AID 598, 2007; viability, % at 10 µM; 85,000 tested, 6% active; H69AR lung tumor viability, ATP luminescence, 72 h; active compounds read low;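 active = viability at or below 40%; inactive = viability above 40%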;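 note: multidrug resistant small cell line overexpressing MRP-1 efflux transporter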
PTK2B oligo ant: antagonists of Pyk2 self-association, primary screen, Q293 cells, FERM NanoBiT luminescence, HTS; active compounds read low; Protein-tyrosine kinase 2-beta (Homo sapiens), Q14289; 99,000 tested, 0.83% active; z-score (the deposit names both 25 µM and 10 µM);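 active = Z-score of -3 or lower, scaled per plate to the spread of control and sample wells; inactive = z-score above -3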;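 note: negative z-score means lost luminescence so less FERM oligomerization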
Target sequence (Q14289 whole entry, looked up): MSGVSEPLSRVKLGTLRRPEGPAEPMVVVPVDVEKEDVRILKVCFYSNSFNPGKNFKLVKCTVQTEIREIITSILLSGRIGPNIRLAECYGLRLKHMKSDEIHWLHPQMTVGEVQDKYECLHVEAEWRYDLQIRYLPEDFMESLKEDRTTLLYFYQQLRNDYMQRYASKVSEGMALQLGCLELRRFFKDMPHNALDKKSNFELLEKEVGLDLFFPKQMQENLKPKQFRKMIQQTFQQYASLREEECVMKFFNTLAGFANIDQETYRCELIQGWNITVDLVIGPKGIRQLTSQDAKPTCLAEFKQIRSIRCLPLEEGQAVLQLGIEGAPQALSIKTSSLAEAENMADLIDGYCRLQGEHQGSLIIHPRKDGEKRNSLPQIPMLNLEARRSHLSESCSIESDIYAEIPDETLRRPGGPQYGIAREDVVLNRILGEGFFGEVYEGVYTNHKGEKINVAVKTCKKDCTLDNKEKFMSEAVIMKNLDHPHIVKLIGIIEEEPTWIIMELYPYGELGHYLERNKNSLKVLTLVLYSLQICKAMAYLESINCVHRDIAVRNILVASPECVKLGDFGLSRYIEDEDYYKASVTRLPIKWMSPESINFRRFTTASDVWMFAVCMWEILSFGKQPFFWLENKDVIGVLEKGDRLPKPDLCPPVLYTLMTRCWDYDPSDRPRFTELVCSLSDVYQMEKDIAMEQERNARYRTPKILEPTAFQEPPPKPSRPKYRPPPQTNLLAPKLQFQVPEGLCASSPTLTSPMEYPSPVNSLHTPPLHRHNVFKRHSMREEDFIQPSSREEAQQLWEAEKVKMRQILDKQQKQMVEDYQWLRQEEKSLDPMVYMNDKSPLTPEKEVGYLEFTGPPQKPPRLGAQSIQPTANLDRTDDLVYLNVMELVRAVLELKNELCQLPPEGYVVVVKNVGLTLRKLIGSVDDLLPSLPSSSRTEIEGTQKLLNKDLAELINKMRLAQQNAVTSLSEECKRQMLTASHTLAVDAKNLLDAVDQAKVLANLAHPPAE
HUVEC inhibit: inhibitors of HUVEC proliferation, primary screen, cell-based, 384-well. CellTiter-Glo luminescence, 72 h; active compounds read low. viability, % at 10 µM (by protocol). 86,000 tested, 1.1% active;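 active = viability at or below 30%; inactive = viability above 30%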
Large screens that a line does not name were inactive. This is one part of a sample in which hits are shown more often than they occur.

CCc1cccc(NC(=O)Cc2cn(C)c3ccccc23)c1	none
COc1cc(Cl)cc2c1Sc1ccccc1/C2=C/CCN(C)C	bCat KO growth 2.2, H69AR inhibit 2.7, HUVEC inhibit 4.1
CCCCCCOC(=O)C(C#N)c1nc2ccccc2nc1N1CCCCC1 (stereo not given)	none
COc1ccc2c(c1)O[C@@H](c1cccc(C(F)(F)F)c1)[C@H](OC(=O)NCCc1ccc(OC)c(OC)c1)C2=O	none (no result: Lung fibro prol, H69AR inhibit, PTK2B oligo ant, HUVEC inhibit)
Clc1ccc(C(c2ccccc2)N2CCNCC2)cc1 (stereo not given)	H69AR inhibit 37.2
COc1ccc(S(=O)(=O)Nc2cc3c4c(oc3c3ccccc23)CC(C)(C)CC4=O)cc1	H69AR inhibit 15.4
Cc1ccc2nc(-c3ccc(NC(=O)CSc4ccccc4)cc3)[nH]c2c1	bCat KO growth 3.2 (no result: Lung fibro prol, H69AR inhibit, HUVEC inhibit)
CCCC(=O)Nc1cccc(-c2nc3ccccc3o2)c1	none
CCCCc1c(C)c(C#N)c2[nH]c3ccccc3n2c1=O	H69AR inhibit 18.4
CCOC(=O)N(NC(=O)C(O)(CC(C)C)CC(C)C)c1ccccc1	none (no result: Lung fibro prol, H69AR inhibit, PTK2B oligo ant, HUVEC inhibit)
COC(=O)c1cc(OC)c(OC)cc1NC(=O)c1ccccc1	H69AR inhibit 39
O=C1CCC([N+](=O)[O-])C(c2cccc(Cl)c2Cl)N1 (stereo not given)	none
COc1ccc(NC(=O)Cn2nnc(-c3ccccc3N)n2)cc1OC	none
COCCNC(=O)/C(C#N)=C1\N=C(N)c2ccccc21	none (no result: Lung fibro prol, H69AR inhibit, PTK2B oligo ant, HUVEC inhibit)
COc1ccc(CCN2C(=O)CN(Cc3ccccc3)CC2=O)cc1OC	HCT116 PTEN-null 0.1 (no result: Lung fibro prol, H69AR inhibit, PTK2B oligo ant, HUVEC inhibit)
Cc1ccc(NC2=CC(=O)C(=O)c3ccccc32)cc1	HCT116 PTEN-null 0.6, Lung fibro prol 7.3, bCat KO growth 1.2, H69AR inhibit 3.4, HUVEC inhibit 6.5
COc1ccccc1/C=c1\sc2nc(-c3ccco3)nn2c1=O	H69AR inhibit 36
CN(C(=O)Cc1noc2ccccc12)c1ccccc1	none (no result: Lung fibro prol, H69AR inhibit, PTK2B oligo ant, HUVEC inhibit)
CC12CNCC(C)(CN(C(c3ccccc3)c3ccccc3)C1)C2	none
CCCc1cc(=O)n2c([nH]c3ccccc32)c1C#N	none
COc1ccc(Nc2ncnc3c2oc2ccccc23)cc1	H69AR inhibit 39
COc1ccc(OC)c(C(=O)c2ccc(C(=O)c3cc(OC)ccc3OC)cc2)c1	none
O=C(Nc1ccc2nc(-c3ccccc3)[nH]c2c1)c1ccco1	H69AR inhibit 38.8
O=C1c2ccccc2-c2onc3c(Oc4ccccc4)cc(O)c1c23	H69AR inhibit 25 (no result: PTK2B oligo ant)
Cc1cc2c(=O)[nH]cnc2s1	none
CCOC(=O)c1cc(CC)sc1NC(=O)CC1Sc2ccc(C(F)(F)F)cc2NC1=O (stereo not given)	none (no result: Lung fibro prol, H69AR inhibit, PTK2B oligo ant, HUVEC inhibit)
Nc1ccc2nc(-c3cccs3)[nH]c2c1	H69AR inhibit 21.6
COc1ccc(-c2cn[nH]c2-c2ccc(OCc3ccc([N+](=O)[O-])cc3)cc2O)cc1	none (no result: Lung fibro prol, H69AR inhibit, PTK2B oligo ant, HUVEC inhibit)
COc1cc(NC(=O)Cn2nnc(-c3ccccc3N)n2)cc(OC)c1	H69AR inhibit 30
O=C(CSc1ccccc1)Nc1ccccc1N1CCOCC1	none
COc1ccc(-c2csc(NC(=O)c3ccc(OCC(=O)N4CCOCC4)c(OC)c3)n2)cc1OC	none (no result: Lung fibro prol, H69AR inhibit, PTK2B oligo ant, HUVEC inhibit)
Cc1no[n+]([O-])c1COc1ccc(/C=N/n2nnnc2N)cc1	none (no result: Lung fibro prol, H69AR inhibit, PTK2B oligo ant, HUVEC inhibit)
COc1ccc(C2NC(=O)c3sc(=S)n(-c4ccccc4)c3N2)cc1 (stereo not given)	HCT116 PTEN-null 3.2
Cc1ccc(S(=O)(=O)N2CCCC(C(=O)Nc3ccc(NC(=O)c4ccccn4)cc3)C2)cc1 (stereo not given)	H69AR inhibit 21
COc1cc(CNCc2ccccn2)ccc1OCc1ccc(Cl)cc1Cl	HCT116 PTEN-null 3.5, bCat KO growth 2.4 (no result: Lung fibro prol, H69AR inhibit, HUVEC inhibit)
COc1ccc(-c2cc(C(=O)N3CCN(c4ccccn4)CC3)c3ccccc3n2)cc1	H69AR inhibit 15.8
O=C(Nc1ccc2oc(-c3ccc(Cl)c(Cl)c3)nc2c1)c1ncn[nH]1	HCT116 PTEN-null 0.9, bCat KO growth 1.0 (no result: Lung fibro prol, H69AR inhibit, HUVEC inhibit)
CCOc1cc2nc(-c3ccc(OC)c(OC)c3)nc(N3CCOCC3)c2cc1OC	H69AR inhibit 33.0, HUVEC inhibit 6.9 (no result: PTK2B oligo ant)
COc1cc(C(=O)Nc2cccc(-c3nc4cc(C)ccc4o3)c2)cc(OC)c1OC	H69AR inhibit 28 (no result: PTK2B oligo ant)
COC(=O)/C(=N/Nc1ccccc1C)Sc1nnc(C(O)c2ccccc2)n1-c1ccccc1 (stereo not given)	none (no result: Lung fibro prol, H69AR inhibit, PTK2B oligo ant, HUVEC inhibit)
Cc1ccc2oc(-c3cccc(NC(=O)c4cc(-n5cnnc5)ccc4Cl)c3)nc2c1	H69AR inhibit 11
COc1ccc(NC(=O)Cn2nnc(-c3ccccc3NC(=O)c3ccco3)n2)cc1	Lung fibro prol 48, H69AR inhibit 4.3, HUVEC inhibit 21
COc1ccc(NC(=O)C(NC(=O)c2ccc(=O)[nH]c2)c2ccc(OC)cc2)cc1 (stereo not given)	none (no result: Lung fibro prol, H69AR inhibit, PTK2B oligo ant, HUVEC inhibit)
Cc1ccc(N=C2NC(=O)CS2)cc1	none
CC1CCC(C(=O)c2c(O)c3ccccc3oc2=O)CC1 (stereo not given)	HUVEC inhibit 13
CN1CCN(c2ccc(Cl)cc2NC(=O)c2cccc(S(=O)(=O)N(C)C)c2)CC1	H69AR inhibit 25.6
CCOC(=O)C1=C(CC)Nc2ccccc2N=C1NC(=O)Cn1cnc2ccccc2c1=O	none
O=C(Nc1cccc(-c2nc3ccccc3[nH]2)c1)c1cccc(NC(=O)c2ccco2)c1	Lung fibro prol 13.3, H69AR inhibit 1.2, HUVEC inhibit 1.9
O=C(Nc1ccc2oc(-c3ccccc3F)nc2c1)c1ncn[nH]1	none (no result: Lung fibro prol, H69AR inhibit, HUVEC inhibit)
CCOC(=O)c1c2ccc(OCC(=O)N/N=C/c3ccc(C)cc3)cc2n2ccccc12	HCT116 PTEN-null 1.6, bCat KO growth 1.5 (no result: Lung fibro prol, H69AR inhibit, HUVEC inhibit)
N/C(Cc1ccc([N+](=O)[O-])cc1)=N\OC(=O)c1ccc2ccccc2c1	HUVEC inhibit 24
Cc1ccc(-n2nnnc2-c2cnc3cc4c(cc3c2C)OCO4)cc1	none (no result: Lung fibro prol, H69AR inhibit, HUVEC inhibit)
C=C(C)COc1ccc(-c2n[nH]c(C)c2-c2ccc(Br)cc2)c(O)c1	Lung fibro prol 32.4, H69AR inhibit 6.6, HUVEC inhibit 3.8
CN(C)c1ccccc1C(=O)c1ccccc1N(C)C	H69AR inhibit 13.9
CCOC(=O)c1c(C)n(-c2ccc(C)cc2)c2c(C(C(C)=O)C(=O)O)c(Br)c(O)c(O)c12 (stereo not given)	none (no result: Lung fibro prol, H69AR inhibit, HUVEC inhibit)
C=CCOC(=O)c1sc(N2C(=O)c3oc4ccccc4c(=O)c3C2c2ccco2)nc1C (stereo not given)	H69AR inhibit 17 (no result: HCT116 PTEN-null, bCat KO growth, PTK2B oligo ant)
